Published values of several laboratories.
Target: Ribosomal protein S6 kinase beta-1 (RPS6KB1, Homo sapiens, UniProt P23443)

Structure (SMILES)	read-out	action	technique	tested at	endpoint	value
CCOCCn1cc(C(=O)Nc2ccc(-n3nc(-c4cccnc4)cc3C(F)(F)F)cn2)ccc1=O	cell-free assay	–	competition with immobilised ligand	1 µM	remaining binding	97%
COc1cc2ncnc(Nc3ccc(Oc4ccccc4)cc3C)c2cc1OC	enzyme activity	inhibitor	–	1 µM	inhibition	-2%
Cc1ccc(C(=O)NCc2ccsc2)cc1C#Cc1cn(C(C)C)c2ncnc(N)c12	enzyme activity	inhibitor	–	1 µM	activity vs control	92%
CNC(=O)c1cc(Oc2ccc(NC(=O)Nc3ccc(Cl)c(C(F)(F)F)c3)cc2)ccn1	cell-free assay	–	–	0.5 µM	remaining signal	91.4%
CC/C(=N\NC(=O)NCc1cccc(O)c1)c1ccc(O)c(C)c1O	enzyme activity	inhibitor	–	0.1 µM	inhibition	77.8%
CC(=O)c1c(NS(C)(=O)=O)c2cc(-c3ccc(Cl)cc3)c(-c3ccc(Cl)cc3Cl)nc2n(C)c1=O	cell-free assay	–	competition with immobilised ligand	1 µM	remaining binding	95%
COc1ccc(COc2ccc(Cc3cnc(N)nc3N)cc2OC)cc1	cell-free assay	–	–	0.5 µM	remaining signal	89.5%
CN(C)C1CCN(CC#Cc2nn(C3CCCC3)c3nc(NCc4ccccc4)ncc23)C1 (centres unmarked)	enzyme activity	inhibitor	FRET	0.1 µM	inhibition	6%
Cn1cncc1C1=CN(c2ncnc3[nH]cnc23)CCS1	enzyme activity	inhibitor	radiometric	50 nM	inhibition	14%
O=C1Nc2ccc(Cl)cc2C1=Cc1cc(Cl)c(O)c(Cl)c1	cell-free assay	–	–	0.5 µM	remaining signal	91%
CCN(CC)CCNC(=O)c1c(C)[nH]c(/C=C2\C(=O)Nc3ccc(F)cc32)c1C	enzyme activity	inhibitor	–	10 µM	inhibition	90%
CCCS(=O)(=O)Nc1ccc(F)c(C(=O)c2c[nH]c3ncc(-c4ccc(Cl)cc4)cc23)c1F	enzyme activity	inhibitor	–	1 µM	inhibition	< 10%
CNCc1ccccc1-c1csc([C@@H](C)Nc2nc(C)nc3cc(OC)c(OC)cc23)c1	cell-free assay	–	competition with immobilised ligand	1 µM	remaining binding	86%
Cc1cc(NC(=O)c2cccc3cc(-c4cccc5[nH]nc(N)c45)ccc23)ccc1F	enzyme activity	inhibitor	–	0.1 µM	activity vs control	110%
COc1cccc(CNC(=O)c2nc3scc(COCc4ccc(C(=O)O)cc4)c3c(=O)[nH]2)c1	cell-free assay	–	competition with immobilised ligand	1 µM	remaining binding	96.1%
CC(C)c1ccc(NC(=O)c2cccs2)c(-c2nc3ccccc3[nH]c2=O)c1	enzyme activity	inhibitor	–	1 µM	activity vs control	93%
COc1cc(-c2cn(C3CCc4c(F)cccc4N(CC(F)(F)F)C3=O)nn2)ccc1-n1cnc(C)c1 (centres unmarked)	cell-free assay	–	competition with immobilised ligand	1 µM	remaining binding	100%
O=S(=O)(NCCNC/C=C/c1ccc(Br)cc1)c1cccc2cnccc12	cell-free assay	–	–	0.5 µM	remaining signal	25.6%
N#Cc1ccc(Nc2ccc3[nH]c(=O)[nH]c3c2)c(Cl)c1	cell-free assay	–	competition with immobilised ligand	1 µM	remaining binding	100%
Cc1ccc(NC(=O)c2ccc(C)c(C(F)(F)F)c2)cc1C#Cc1nn(C2CCC(O)CC2)c2ncnc(N)c12 (centres unmarked)	cell-free assay	–	–	10 µM	remaining signal	33%
